# Assay results taken from ChEMBL document CHEMBL1142885, “Evaluation of [11C]hemicholinium-15 and [18F]hemicholinium-15 as new potential PET tracers for the high-affinity choline uptake system in the heart” (Bioorg Med Chem, 2007).
# Tests used:
# Conditions in all cases: in vivo
# [1] = Biodistribution in Fisher rat urine at 1 to 3 mCi, iv after 20 mins; assay type: ADME, organism-based
# In short: (§1)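 Fisher rats (200–300 g) given [¹¹C]HC-15 or [¹⁸F]HC-15 (1–3 mCi, sub-pharmacologic) by tail-vein iv injection under conscious restraint. Sacrificed by decapitation under halothane anesthesia at 20 min, tissues excised and weighed, decay-corrected radioactivity gamma-counted. Expressed as %ID and %ID/g; values are the average of four rats.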
# [2] = Biodistribution in Fisher rat skeletal muscle s at 1 to 3 mCi, iv after 20 mins; assay type: ADME, organism-based, Muscle tissue; in short: as §1
# Solar plexus = experiment: Biodistribution in Fisher rat solar plexus at 1 to 3 mCi, iv after 20 mins; assay type: ADME, organism-based; in short: as §1
# [3] = Biodistribution in Fisher rat atrioventricular node at 1 to 3 mCi, iv after 20 mins; assay type: ADME, organism-based; in short: as §1
# [4] = Biodistribution in Fisher rat left ventricle at 1 to 3 mCi, iv after 20 mins; assay type: ADME, organism-based, Heart left ventricle; in short: as §1
# [5] = Biodistribution in Fisher rat right ventricle at 1 to 3 mCi, iv after 20 mins; assay type: ADME, organism-based, Heart right ventricle; in short: as §1
# Septum = experiment: Biodistribution in Fisher rat septum at 1 to 3 mCi, iv after 20 mins; assay type: ADME, organism-based; in short: as §1
# [6] = Biodistribution in Fisher rat right atrium at 1 to 3 mCi, iv after 20 mins; assay type: ADME, organism-based, Cardiac atrium; in short: as §1
# [7] = Biodistribution in Fisher rat left atrium at 1 to 3 mCi, iv after 20 mins; assay type: ADME, organism-based, Cardiac atrium; in short: as §1
# Blood = experiment: Biodistribution in Fisher rat blood at 1 to 3 mCi, iv after 20 mins; assay type: ADME, organism-based; in short: as §1
# Brain = experiment: Biodistribution in Fisher rat brain at 1 to 3 mCi, iv after 20 mins; assay type: ADME, organism-based; in short: as §1
# Lung = experiment: Biodistribution in Fisher rat lung at 1 to 3 mCi, iv after 20 mins; assay type: ADME, organism-based; in short: as §1
# Liver = experiment: Biodistribution in Fisher rat liver at 1 to 3 mCi, iv after 20 mins; assay type: ADME, organism-based; in short: as §1
# Kidney = experiment: Biodistribution in Fisher rat kidney at 1 to 3 mCi, iv after 20 mins; assay type: ADME, organism-based; in short: as §1
Drug uptake [1],Drug uptake [2],Drug uptake (Solar plexus),Drug uptake [3],Drug uptake [4],Drug uptake [5],Drug uptake (Septum),Drug uptake [6],Drug uptake [7],Drug uptake (Blood),Drug uptake (Brain),Drug uptake (Lung),Drug uptake (Liver),Drug uptake (Kidney),Structure (SMILES)
31.835 % ID/g,0.091 % ID/g,0.938 % ID/g,1.083 % ID/g,0.859 % ID/g,1.316 % ID/g,0.01 % ID/g,0.488 % ID/g,0.526 % ID/g,0.181 % ID/g,0.022 % ID/g,1.302 % ID/g,6.284 % ID/g,3.618 % ID/g,C[N+]1([11CH3])CCOC(O)(c2ccccc2)C1.O=S(=O)([O-])C(F)(F)F (stereo not drawn)
17.434 % ID/g,0.145 % ID/g,0.744 % ID/g,0.793 % ID/g,1.28 % ID/g,0.037 % ID/g,1.557 % ID/g,0.756 % ID/g,0.796 % ID/g,0.201 % ID/g,0.046 % ID/g,3.423 % ID/g,4.378 % ID/g,11.651 % ID/g,C[N+]1(C[18F])CCOC(O)(c2ccccc2)C1.O=S(=O)([O-])C(F)(F)F (stereo not drawn)
